This is an account of results in the RNAGym collection of RNA variant scans (doi:10.1126/science.aae0568).

The chains are these.
B1: tRNA (parent)
chain: GUUCCGUUGGCGUAAUGGUAACGCGUCUCCCUCCUAAGGAGAAGACUGCGGGUUCGAGUCCCGUACGGAACG

This sample holds only a part of the variants without activity. Bounds are passed on as bounds.

Variants of B1 are the subject of the series. In words: yeast fitness relative to wild type (ratio to wild type); higher = fitter; tRNA-Arg(CCU), competitive growth, 37 C, YPD. In short, it runs like this:
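A pool of Saccharomyces cerevisiae strains, each with a tRNA-Arg(CCU) gene variant at the native genomic locus, was competed in YPD at 37°C for 24 hours across six parallel replicates. The variants had been chemically synthesised at a 3% per-site mutation rate over 69 sites, and gene amplicons before and after competition were read by 100-nucleotide paired-end sequencing. Darwinian fitness relative to wild type rested on changes in genotype frequencies. Genotypes required ≥ 100 starting reads, and estimates < 0.5 were set to 0.5.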
Regarding U2C A65G, the yeast fitness is 0.867.

In the case of A14G U19A C27U C34U C66U, the yeast fitness was not above 0.5.

In the case of A14U U19C C29U C30A A45C, the yeast fitness is not above 0.5.

For the variant A14U C62U C66G, the yeast fitness is not above 0.5.

Consider C4U C34U, for which the yeast fitness came to 0.737.

For C4U G23C C30G, the yeast fitness was not above 0.5.

On to G6A C29G G38C A40G A45C, for which the yeast fitness was not above 0.5.

As to G6A A37G, the yeast fitness stood at 0.722.

Take C11G C29U C34U C62A C66U: the yeast fitness stood at 0.565.

Take C22G C31U C49U C61A: the yeast fitness was not above 0.5.

With A42U U53C, the yeast fitness turned out to be 0.732.

U32A G39A U54A: the yeast fitness is not above 0.5.

In the case of C4A U13G C24U A42G G52A, the yeast fitness was 0.601.

With C5U C66A, the yeast fitness worked out at 0.729.

With C4G C5G U8C G23C C29U A45U C60U C62U A70C, the yeast fitness is not above 0.5.

Regarding U54C C62U, the yeast fitness was 0.815.

As to C11U C29G A37C A42U A57G G67A, the yeast fitness amounted to 0.566.

Consider G9A C24G A37C A70U, for which the yeast fitness is not above 0.5.

For the variant G50U C66U, the yeast fitness turned out to be 0.96.

A20G U53C G56C: the yeast fitness is not above 0.5.

On to C24G C49G G68U, for which the yeast fitness was not above 0.5.

Turning to U7A A20G G23A U26G C66A, the yeast fitness is not above 0.5.

On to C5G C11G A15C A65C, for which the yeast fitness is not above 0.5.

As to U3A A14G C46G, the yeast fitness is 0.62.

With G9C G10C A36U G44A C46G, the yeast fitness came to 0.563.

For the variant G10C C30U C66A, the yeast fitness was not above 0.5.

Regarding C22U G51A, the yeast fitness turned out to be 0.804.

With G38U A65G, the yeast fitness amounted to 0.802.

As to A21U G52A C62G, the yeast fitness was not above 0.5.

In the case of G25C C33U U47G C49U G52C, the yeast fitness was not above 0.5.

On to A21C U32C A40G G68A, for which the yeast fitness is not above 0.5.

With C5U C24A U32C, the yeast fitness stood at 0.565.

Regarding U2A C24G C31U C33G A42C A43U, the yeast fitness was 0.651.

U32A A57U: the yeast fitness came to 0.558.

On to U7C A45C A70G, for which the yeast fitness is not above 0.5.

Consider G52C A57C G63C U64C, for which the yeast fitness is not above 0.5.

As for A15C C31U C62G U64G A65G G67C, the yeast fitness was not above 0.5.

With U28A C33G C49G G50U, the yeast fitness was not above 0.5.

On to C4A C11A C33G, for which the yeast fitness came to 0.544.

With C49G C60U C62U U64A, the yeast fitness was not above 0.5.

As for C27U C31G A43C C49G G52C U59A G68A, the yeast fitness is not above 0.5.

In the case of G12C U13C U26A C33A C34G, the yeast fitness was not above 0.5.

As for U59C A70G, the yeast fitness was found to be 1.01.

For the variant C5G A21G, the yeast fitness was 0.997.

Regarding A15G G41A, the yeast fitness was 0.854.

Regarding U3A G39C A45G G50A, the yeast fitness is not above 0.5.

Consider U19A C27A C46A G67A, for which the yeast fitness is not above 0.5.

Regarding A21C C30G A65G, the yeast fitness was not above 0.5.

Take C5G U13G C29U A40G C60U A65G: the yeast fitness was not above 0.5.

For C4U G6A U8G C31U G63A, the yeast fitness was not above 0.5.

Consider C34G C60G C62U, for which the yeast fitness worked out at 0.65.

For the variant U3A A21G A70C, the yeast fitness was determined as 1.05.

In the case of A20G A42C A70G, the yeast fitness amounted to 0.629.

Regarding G10C C30G C46U, the yeast fitness is not above 0.5.

C5G C34U C66U: the yeast fitness is not above 0.5.

For U16A C22G A69U, the yeast fitness turned out to be 0.791.

As for G10A C60G, the yeast fitness came to 0.531.

For the variant G10C C24U G68U, the yeast fitness was not above 0.5.

Regarding A37U U54A, the yeast fitness is not above 0.5.

With U3A A36C G51C, the yeast fitness was found to be 0.534.

For the variant G12C A43G U54C A69C A70C, the yeast fitness is not above 0.5.

For U13G A14U U16A G17U, the yeast fitness is not above 0.5.

As to A20C A37C, the yeast fitness was determined as 0.762.

In the case of C22U C30A A40U A43U, the yeast fitness is not above 0.5.

C22A A57U: the yeast fitness was determined as 0.606.

Consider U2A U13G A40C G41C A57G G63C A65U, for which the yeast fitness was not above 0.5.

U7G G25C: the yeast fitness was determined as 0.958.

Turning to C5G C11U G25C G52U, the yeast fitness came out at 0.618.

Consider U3C U19A C22U G63A, for which the yeast fitness is not above 0.5.

Turning to A15U G38C G39A A43C G48A, the yeast fitness was not above 0.5.

Take C24U C29U C46U: the yeast fitness is 0.554.

Turning to C24A G52A, the yeast fitness turned out to be 0.752.

For the variant G18U U26A U59C C66A A70U, the yeast fitness is not above 0.5.

Consider U3G C24A C30U, for which the yeast fitness is not above 0.5.

For the variant G6A U13G C27U, the yeast fitness was found to be 0.539.

In the case of G9C A14C A15U G23A C34A G52C, the yeast fitness was not above 0.5.

For G25C A37U, the yeast fitness amounted to 0.56.

Turning to C31G A43G C49U G68A, the yeast fitness turned out to be 0.558.

For G9C C61A, the yeast fitness was determined as 0.531.

Turning to C24U A45C A69C, the yeast fitness is 0.619.

As for C4G C11A G17A A20G C27U A43U C49G C60U G68A, the yeast fitness was not above 0.5.

Regarding U54C C66U, the yeast fitness is 0.767.

In the case of C11G C61U G68A, the yeast fitness is not above 0.5.

Take C27G A42U G48A: the yeast fitness was not above 0.5.

As for U3C A45U U59C, the yeast fitness came to 0.699.

With C4G A45G A57U C66U, the yeast fitness amounted to 0.512.

In the case of A14G C34G A43C G58U A65U, the yeast fitness is not above 0.5.

With C24G U28G C29G, the yeast fitness is not above 0.5.

As for G9C G23A, the yeast fitness is 0.544.

For the variant U53A A69C, the yeast fitness came out at 0.622.

Regarding G38A G58A, the yeast fitness turned out to be 1.06.

Take C5A A42G G51C: the yeast fitness is not above 0.5.

For U16A U26A C49G C61A, the yeast fitness turned out to be 0.586.

In the case of U2A U13C A20G A21C C34U A36G, the yeast fitness is not above 0.5.

A14G C22U A70C: the yeast fitness is not above 0.5.

Take U3G A14G: the yeast fitness amounted to 0.907.

Turning to C11G C24U U35A, the yeast fitness turned out to be 0.622.

Take A20U C31U C66A: the yeast fitness was not above 0.5.

On to C5U C34G C61U C66U, for which the yeast fitness is not above 0.5.

For U7A C24U U47C, the yeast fitness is 0.566.

For A36U G48U C66A, the yeast fitness was not above 0.5.

For the variant G6A C29A, the yeast fitness worked out at 0.647.

For the variant C11A C33U C49U C60G, the yeast fitness is not above 0.5.

For the variant C5U C24U A36G, the yeast fitness amounted to 0.791.

Consider A15U A69C, for which the yeast fitness was determined as 0.77.

With U16A U28C A70C, the yeast fitness is 0.569.

For the variant G48C U54G C55U, the yeast fitness is not above 0.5.

Take A15U C22G A37G C55G C60G: the yeast fitness is not above 0.5.

Consider C29U C49U C55A, for which the yeast fitness was not above 0.5.

For the variant U16C G51A, the yeast fitness was determined as 0.633.

As for C5U C31A A40G, the yeast fitness stood at 0.743.

As for U3C C4G C66G, the yeast fitness is not above 0.5.

For C4G G50C, the yeast fitness is 0.679.

With U7C U26G, the yeast fitness was determined as 0.649.

For the variant C11U U28G G51C U64A C66U A69C, the yeast fitness is not above 0.5.

Regarding C5A G25A U28C C31U A40C A42G, the yeast fitness is not above 0.5.

With U32A G63C, the yeast fitness stood at 0.626.

Turning to C11G G25A G56A C60A C62U G68C, the yeast fitness is not above 0.5.

Regarding U7C G10C C24U C46U G63C, the yeast fitness was not above 0.5.

In the case of A21G C34G A40G, the yeast fitness was found to be 0.572.

As for G6A A14G C66A, the yeast fitness is not above 0.5.

A36C G48C U54G: the yeast fitness was not above 0.5.

C11U C34A: the yeast fitness came to 0.758.

For the variant A14C C22U C34A, the yeast fitness is not above 0.5.

For the variant C5U G9C A36G, the yeast fitness is 0.538.

For G6A U16A G25C, the yeast fitness turned out to be 0.644.

Consider G12A A20C A43U U47C C62U A70C, for which the yeast fitness was not above 0.5.

C4G A37G A43G A69U: the yeast fitness was not above 0.5.

G12C C22U U54C: the yeast fitness is 0.683.

On to C4U C31U, for which the yeast fitness turned out to be 0.966.

As to U16G C29U C31A C46U, the yeast fitness turned out to be 0.716.

Consider U3G C29A U53A, for which the yeast fitness was not above 0.5.

As for G41A C49U G63A, the yeast fitness came out at 0.678.

C22G U26A C29G A70U: the yeast fitness came to 0.591.

In the case of U16C C49A, the yeast fitness came to 0.731.

On to C55U C61G C62G, for which the yeast fitness is 0.629.

With A15G G23A A36G C55A, the yeast fitness is not above 0.5.

As to C22U A45U C62U, the yeast fitness was determined as 0.671.

Consider C30G C34U A42U G68A, for which the yeast fitness was not above 0.5.

Consider G48C C49U C55U, for which the yeast fitness turned out to be 0.663.

Regarding C5A C33G, the yeast fitness amounted to 0.698.

In the case of C11U A45G G52C, the yeast fitness was not above 0.5.

For A14U A43G, the yeast fitness was found to be 0.537.

With G6C G23A C34G, the yeast fitness is not above 0.5.

With C11U U32G U54A G67C, the yeast fitness is not above 0.5.

For G17A C22G U28A C31G C55A G68C, the yeast fitness was not above 0.5.

Consider U19C A36U C62G, for which the yeast fitness was determined as 0.529.

As to A20G C29G G68A, the yeast fitness was not above 0.5.

In the case of A14C C22U A70G, the yeast fitness is not above 0.5.

G12C C27A G38A: the yeast fitness is 0.584.

As for C30A A42C A69G, the yeast fitness is not above 0.5.

As for U3C C55U A65G, the yeast fitness was 0.514.

Take C11G U19A C31U A43G G52C: the yeast fitness was not above 0.5.

Take A15U A20U C27G C49G: the yeast fitness turned out to be 0.64.

Turning to U19C C31U C33G G41A C49G U54C G63A, the yeast fitness is not above 0.5.

Consider A14G G38A, for which the yeast fitness is 0.799.

As for G10C C31A G56A A65G C66A G68C, the yeast fitness is not above 0.5.

On to C5G G25A U54G C55U A70C, for which the yeast fitness is not above 0.5.

As for C4A U26A, the yeast fitness is 0.683.

With U59A A65U, the yeast fitness came out at 0.636.

In the case of G9A G51A C60U G67A, the yeast fitness stood at 0.588.

Regarding C49G A65C, the yeast fitness was 0.733.

For the variant C27A A43C A69C, the yeast fitness amounted to 0.748.

Take U13A G41C G52A: the yeast fitness is not above 0.5.

With A21U C34A G56C G63A U64C G67C, the yeast fitness was not above 0.5.

For U16C C29U C34U A57C U64C, the yeast fitness is not above 0.5.

Take C11U A21U C55A: the yeast fitness turned out to be 0.632.
